The values below come from ChEMBL document CHEMBL1121616, “Bradykinin analogues containing N alpha-methyl amino acids” (1980).

The species named for assay [1] is Cavia porcellus. Description: Compound was evaluated for mean percent change from control contractions of isolated guinea pig ilea produced by Acetylcholine (ACh) at a concentration of 10 ug/mL. Format: functional. Put shortly: (§1)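 Isolated guinea pig ileum segments. Two control contractions to each agonist were elicited at regular 3- or 4-min intervals. Three sets of contractions were then elicited in the presence of the test compound, the first set used for equilibration. The mean of the last two treated sets was compared with the mean of the controls and expressed as percent change.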

For assay [2], the species on record is Cavia porcellus. The experiment in a line: Compound was evaluated for mean percent change from control contractions of isolated guinea pig ilea produced by Bradykinin (Brdkn) at a concentration of 10 ug/mL. It is filed as functional. Put shortly:
as §1

For assay [3], the species on record is Cavia porcellus. The experiment in a line: Compound was evaluated for muscle stimulating potency in isolated guinea pig ilea relative to bradykinin triacetate (1). Format: functional, Muscle tissue. Put shortly: (§2)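 Isolated guinea pig ileum segments were used in four-point parallel-line bioassays against bradykinin triacetate, with potency calculated on a weight basis. Doses were given at 4-min intervals in a randomized block design, and the bath was rinsed after peak contraction. Relative potency and fiducial limits were estimated from contraction magnitudes by Finney's method. Only assays without significant deviation from parallelism were accepted.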

The species named for assay [4] is Cavia porcellus. Description: Compound was evaluated for mean percent change from control contractions of isolated guinea pig ilea produced by Prostaglandin E2 (PGE2) at a concentration of 10 ug/mL. It is filed as functional. Put shortly: as §1
The species named for assay [5] is Cavia porcellus. The experiment in a line: Compound was evaluated for mean percent change from control contractions of isolated guinea pig ilea produced by Acetylcholine (ACh) at a concentration of 10.0 ug/mL. Format: functional. A digest of the protocol:
as §1

The species entered for assay [6] is Cavia porcellus. The experiment in a line: Compound was evaluated for mean percent change from control contractions of isolated guinea pig ilea produced by Bradykinin (Brdkn) at a concentration of 0.01 ug/mL. It is filed as functional. A digest of the protocol:
as §1

The species entered for assay [7] is Cavia porcellus. The experiment in a line: Compound was evaluated for mean percent change from control contractions of isolated guinea pig ilea produced by Bradykinin (Brdkn) at a concentration of 0.1 ug/mL. Format: functional. A digest of the protocol: as §1
The species named for assay [8] is Cavia porcellus. The experiment in a line: Compound was evaluated for mean percent change from control contractions of isolated guinea pig ilea produced by Bradykinin (Brdkn) at a concentration of 1.0 ug/mL. Format: functional. Put shortly:
as §1

The species entered for assay [9] is Cavia porcellus. The experiment in a line: Compound was evaluated for mean percent change from control contractions of isolated guinea pig ilea produced by Bradykinin (Brdkn) at a concentration of 10.0 ug/mL. It is filed as functional. Put shortly:
as §1

Assay [10] is filed under the species Cavia porcellus. Description: Compound was evaluated for mean percent change from control contractions of isolated guinea pig ilea produced by Acetylcholine (ACh) at a concentration of 0.01 ug/mL. Format: functional. A digest of the protocol:
as §1

For assay [11], the species on record is Cavia porcellus. Description: Compound was evaluated for mean percent change from control contractions of isolated guinea pig ilea produced by Acetylcholine (ACh) at a concentration of 0.1 ug/mL. It is filed as functional. A digest of the protocol: as §1
The species entered for assay [12] is Cavia porcellus. Description: Compound was evaluated for mean percent change from control contractions of isolated guinea pig ilea produced by Acetylcholine (ACh) at a concentration of 1.0 ug/mL. It is filed as functional. A digest of the protocol: as §1
The species named for assay [13] is Cavia porcellus. The experiment in a line: Compound was evaluated for mean percent change from control contractions of isolated guinea pig ilea produced by Prostaglandin E2 (PGE2) at a concentration of 0.01 ug/mL. Format: functional. A digest of the protocol: as §1
The species entered for assay [14] is Cavia porcellus. The experiment in a line: Compound was evaluated for mean percent change from control contractions of isolated guinea pig ilea produced by Prostaglandin E2 (PGE2) at a concentration of 0.1 ug/mL. It is filed as functional. Put shortly:
as §1

The species entered for assay [15] is Cavia porcellus. The experiment in a line: Compound was evaluated for mean percent change from control contractions of isolated guinea pig ilea produced by Prostaglandin E2 (PGE2) at a concentration of 10.0 ug/mL. It is filed as functional. Put shortly:
as §1

Assay [16] is filed under the species Cavia porcellus. Description: Compound was evaluated for muscle stimulating potency in isolated guinea pig ilea. Format: functional, Muscle tissue. A digest of the protocol:
as §2

Assay [17] is filed under the species Cavia porcellus. The experiment in a line: Compound was evaluated for mean percent change from control contractions of isolated guinea pig ilea produced by Acetylcholine (ACh) at a concentration of 1 ug/mL. Format: functional. Put shortly: as §1
The species named for assay [18] is Cavia porcellus. Description: Compound was evaluated for mean percent change from control contractions of isolated guinea pig ilea produced by Acetylcholine (ACh) at a concentration of 3 ug/mL. It is filed as functional. Put shortly: as §1
The species named for assay [19] is Cavia porcellus. The experiment in a line: Compound was evaluated for mean percent change from control contractions of isolated guinea pig ilea produced by Bradykinin (Brdkn) at a concentration of 1 ug/mL. Format: functional. Put shortly: as §1
The species entered for assay [20] is Cavia porcellus. The experiment in a line: Compound was evaluated for mean percent change from control contractions of isolated guinea pig ilea produced by Bradykinin (Brdkn) at a concentration of 3 ug/mL. It is filed as functional. Put shortly:
as §1

For assay [21], the species on record is Cavia porcellus. The experiment in a line: Compound was evaluated for mean percent change from control contractions of isolated guinea pig ilea produced by Prostaglandin E2 (PGE2) at a concentration of 1 ug/mL. Format: functional. A digest of the protocol:
as §1

For assay [22], the species on record is Cavia porcellus. Description: Compound was evaluated for mean percent change from control contractions of isolated guinea pig ilea produced by Prostaglandin E2 (PGE2) at a concentration of 3 ug/mL. Format: functional. A digest of the protocol: as §1
For assay [23], the species on record is Cavia porcellus. Description: Compound was evaluated for mean percent change from control contractions of isolated guinea pig ilea produced by Acetylcholine (ACh) at a concentration of 30 ug/mL. It is filed as functional. Put shortly: as §1
The species entered for assay [24] is Cavia porcellus. Description: Compound was evaluated for mean percent change from control contractions of isolated guinea pig ilea produced by Bradykinin (Brdkn) at a concentration of 30 ug/mL. Format: functional. Put shortly:
as §1

The species named for assay [25] is Cavia porcellus. The experiment in a line: Compound was evaluated for mean percent change from control contractions of isolated guinea pig ilea produced by Prostaglandin E2 (PGE2) at a concentration of 30 ug/mL. Format: functional. A digest of the protocol: as §1

“And” between values parts separate entries of the source, which are not always exact repeats. Identical values can stand only once. Non-standard residues stand in square brackets, D forms with d. Residues, ends and D or L forms follow the SMILES beside them. NMeR = CN[C@@H](CCCNC(=N)N)C(=O)O; NMeF = CN[C@@H](Cc1ccccc1)C(=O)O; Sar = CNCC(=O)O

`CN(C(=O)[C@H](Cc1ccccc1)NC(=O)[C@@H]1CCCN1C(=O)[C@H](CO)NC(=O)[C@H](Cc1ccccc1)NC(=O)CNC(=O)[C@@H]1CCCN1C(=O)[C@@H]1CCCN1C(=O)[C@@H](N)CCCN=C(N)N)[C@@H](CCCN=C(N)N)C(=O)O`: the Change was -28% in the assay listed under Cavia porcellus [1], -64% in the assay listed under Cavia porcellus [2] and 7% in the assay listed under Cavia porcellus [4]. Moreover, the Potency in the assay listed under Cavia porcellus [3] is 0.0046.

Regarding `CN[C@@H](CCCN=C(N)N)C(=O)N1CCC[C@H]1C(=O)N1CCC[C@H]1C(=O)NCC(=O)N[C@@H](Cc1ccccc1)C(=O)N[C@@H](CO)C(=O)N1CCC[C@H]1C(=O)N[C@@H](Cc1ccccc1)C(=O)N[C@@H](CCCN=C(N)N)C(=O)O` (H-[NMeR]PPGFSPFR-OH), the Change in the assay listed under Cavia porcellus [5] is listed as -97%; in the assay listed under Cavia porcellus [6] it was -88%; in the assay listed under Cavia porcellus [7], -100%; in the assay filed under Cavia porcellus [8], -100%; in the assay listed under Cavia porcellus [9] it was -100%; in the assay listed under Cavia porcellus [10], -29%. For the same compound, the Change is -67% in the assay filed under Cavia porcellus [11]; -100% in the assay filed under Cavia porcellus [12]; -28% in the assay listed under Cavia porcellus [13]; -88% in the assay listed under Cavia porcellus [14]; -95% and -83% in the assay listed under Cavia porcellus [15]. Besides, the Potency in the assay listed under Cavia porcellus [3] was 0.61.

`N=C(N)NCCC[C@H](NC(=O)[C@H](Cc1ccccc1)NC(=O)[C@@H]1CCCN1C(=O)[C@H](CO)NC(=O)[C@H](Cc1ccccc1)NC(=O)CNC(=O)[C@@H]1CCCN1C(=O)[C@@H]1CCCN1C(=O)[C@@H](N)CCCNC(=N)N)C(=O)O` [BRADYKININ] (H-RPPGFSPFR-OH): in the assay listed under Cavia porcellus [16], the Potency is on record as 1.

`CN(C(=O)CNC(=O)[C@@H]1CCCN1C(=O)[C@@H]1CCCN1C(=O)[C@@H](N)CCCN=C(N)N)[C@@H](Cc1ccccc1)C(=O)N[C@@H](CO)C(=O)N1CCC[C@H]1C(=O)N[C@@H](Cc1ccccc1)C(=O)N[C@@H](CCCN=C(N)N)C(=O)O` (H-RPPG[NMeF]SPFR-OH): the Change in the assay listed under Cavia porcellus [1] is reported as -31%; in the assay filed under Cavia porcellus [2] it was -32%; in the assay filed under Cavia porcellus [4], 1%. For the same compound, in the assay listed under Cavia porcellus [3], the Potency is reported as 0.01.

Consider `CN(C(=O)[C@@H]1CCCN1C(=O)[C@H](CO)NC(=O)[C@H](Cc1ccccc1)NC(=O)CNC(=O)[C@@H]1CCCN1C(=O)[C@@H]1CCCN1C(=O)[C@@H](N)CCCN=C(N)N)[C@@H](Cc1ccccc1)C(=O)N[C@@H](CCCN=C(N)N)C(=O)O` (H-RPPGFSP[NMeF]R-OH), for which the Change was -75% in the assay listed under Cavia porcellus [1]; -6% in the assay listed under Cavia porcellus [17]; -41% in the assay filed under Cavia porcellus [18]; -97% in the assay listed under Cavia porcellus [2]; -27% in the assay listed under Cavia porcellus [19]; -81% in the assay filed under Cavia porcellus [20]. The Change is reported as -88% in the assay listed under Cavia porcellus [4], -17% in the assay listed under Cavia porcellus [21] and -60% in the assay listed under Cavia porcellus [22]. This compound also registered a Potency in the assay listed under Cavia porcellus [3] of 0.015.

As to `CN(CC(=O)N[C@@H](Cc1ccccc1)C(=O)N[C@@H](CO)C(=O)N1CCC[C@H]1C(=O)N[C@@H](Cc1ccccc1)C(=O)N[C@@H](CCCN=C(N)N)C(=O)O)C(=O)[C@@H]1CCCN1C(=O)[C@@H]1CCCN1C(=O)[C@@H](N)CCCN=C(N)N` (H-RPP[Sar]FSPFR-OH), the Change in the assay listed under Cavia porcellus [1] was -58%; in the assay listed under Cavia porcellus [17], -32%; in the assay filed under Cavia porcellus [23], -70%; in the assay filed under Cavia porcellus [18] it was -9%; in the assay listed under Cavia porcellus [2], -25%; in the assay listed under Cavia porcellus [19] it was 5%. The Change in the assay filed under Cavia porcellus [24] is given as -40%; in the assay listed under Cavia porcellus [20], 21%; in the assay filed under Cavia porcellus [4], -85%; in the assay listed under Cavia porcellus [21], -20%; in the assay filed under Cavia porcellus [25], -69%; in the assay filed under Cavia porcellus [22], -27%. In addition, the Potency in the assay filed under Cavia porcellus [3] is 0.0039.
